From PubChem
TNAP inh hi DEA = inhibitors of human TNAP at high phosphate acceptor concentration; P05186; purified TNAP, CDP-star luminescence, 1 M DEA; inhibition, % at 20 µM; 0.03% of 200,000 active; AID 1135;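 active = over 50% inhibition of tissue-nonspecific alkaline phosphatase at 20 µM in the single-dose screen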;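 note: plate controls were DMSO wells for no effect and EDTA-quenched wells as full inhibition for full effect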
Target sequence (P05186 whole entry, looked up): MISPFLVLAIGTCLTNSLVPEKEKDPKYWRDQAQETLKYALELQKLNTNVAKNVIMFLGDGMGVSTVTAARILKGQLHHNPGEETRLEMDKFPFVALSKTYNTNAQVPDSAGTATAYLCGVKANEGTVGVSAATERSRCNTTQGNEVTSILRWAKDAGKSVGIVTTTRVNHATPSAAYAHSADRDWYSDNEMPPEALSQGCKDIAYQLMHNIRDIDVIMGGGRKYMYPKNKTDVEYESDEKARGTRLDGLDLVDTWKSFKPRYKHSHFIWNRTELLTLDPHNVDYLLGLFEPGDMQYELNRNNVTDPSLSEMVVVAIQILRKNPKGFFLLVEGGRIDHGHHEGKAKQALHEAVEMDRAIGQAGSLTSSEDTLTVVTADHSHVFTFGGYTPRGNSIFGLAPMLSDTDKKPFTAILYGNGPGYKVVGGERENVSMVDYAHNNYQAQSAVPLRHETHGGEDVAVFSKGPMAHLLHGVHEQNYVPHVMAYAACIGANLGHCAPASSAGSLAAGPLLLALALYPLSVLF
TNAP act hiacc = TNAP (human) activation, high acceptor; 200,000 tested, under 10 active; activation factor at 20 µM; P05186; purified TNAP, CDP-star luminescence, 1 M DEA, 30 min; active compounds read high; 0 = EDTA background, 1 = DMSO-only activity;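 active = activation factor at least 2 at 20 µM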
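Control set: EDTA negative control, DMSO positive control / Assay system: human TNAP / Quantity: TNAP 1/800 final / Evaluation: TNAP activation factor scaled between EDTA and DMSO control wells / Measured by: luminescent substrate turnover signal / Compound dosing: one dose, 20 µM / Times: 30 min enzyme reaction at room temperature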
TNAP inh no acc = inhibitors of human TNAP without phosphate acceptor | P05186 | purified TNAP, CDP-star luminescence, 30 min | inhibition, % at 20 µM | 0.26% of 200,000 active | AID 1012;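 active = tissue-nonspecific alkaline phosphatase inhibition above about 50% at 20 µM in the single-dose screen, limit read from the data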;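 note: 0% = DMSO negative control and 100% = EDTA positive control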
HCT116 PTEN-null = suppresses growth of cells with PTEN deletion; HCT116 PTEN-null viability, CellTiter-Glo, 60 h; active compounds read low; viability, % at 10 µM; 1.2% of 140,000 active; AID 827;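 active = viability at or below a set limit, 4 SD under the median of all tested compounds, cut at about 3.7% in these data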;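 note: PTEN knockout HCT116 line with beta catenin targeted HCT116 as companion control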
L major viab = inhibitors of Leishmania major promastigote growth | Leishmania major promastigotes, resazurin fluorescence viability | inhibition, % at 10 µM | 9% of 200,000 active; in the data active = inhibition above about 50%;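 note: promastigotes grown with compound for 44 hours at 28 °C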
HCT116 bCat-KO = beta-catenin-lacking colon tumor cell growth suppression. viability, % at 10 µM. HCT116 beta-catenin knockout viability, CellTiter-Glo, 60 h; active compounds read low. 1.5% of 140,000 active. AID 818;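 active = viability at or under a set limit, the compound median less 4 SD, cut at about 6% in these data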;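 note: 0% = Hyamine 1622 control at 20 µM and 100% = untreated cell control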
* marks the source's active call; other numbers are inactive results. Hits are enriched below; roughly 9.6% of the tested compounds scored in any of these assays.

For COC(=O)/C(=C/c1ccco1)NC(=O)c1ccco1 the results were TNAP inh hi DEA -4, TNAP act hiacc 1, TNAP inh no acc -18, HCT116 PTEN-null 104, L major viab 80* and HCT116 bCat-KO 93.
Screening COc1ccc(CCNC(=O)CSc2nnc(NC(C)=O)s2)cc1OC returned TNAP inh hi DEA -7, TNAP act hiacc 1.1, TNAP inh no acc -11, HCT116 PTEN-null 89, L major viab -6 and HCT116 bCat-KO 92.
For O=C(CSc1cccc[n+]1[O-])Nc1cccc(Oc2ccccc2)c1 the results were TNAP inh hi DEA -3, TNAP act hiacc 1, TNAP inh no acc 0 and L major viab -4.
Screening CCn1c(SCC(=O)c2ccc(O)c(O)c2)nnc1-c1ccccc1 returned TNAP inh hi DEA 6, TNAP act hiacc 0.9, TNAP inh no acc 50*, HCT116 PTEN-null 66, L major viab -5 and HCT116 bCat-KO 65.
For CNC(=O)c1[nH]cnc1C(=O)N[C@@H](C)C(=O)OC(C)(C)C the results were TNAP inh hi DEA 0, TNAP act hiacc 1, TNAP inh no acc -4 and L major viab -6.
O=C(O)c1cc(-c2ccc(/C=N/NC(=S)Nc3ccccc3)o2)ccc1Cl was read as TNAP inh hi DEA 1, TNAP act hiacc 1, TNAP inh no acc 21 and L major viab -4.
Nc1nc(SCC(=O)Nc2ccc([N+](=O)[O-])cc2)n[nH]1 was read as TNAP inh hi DEA -5, TNAP act hiacc 1, TNAP inh no acc -1 and L major viab -2.
For CN(Cc1ccccc1)C(=O)C1CCCN(Cc2ccc(Cl)cc2)C1 (stereo unspecified) the results were TNAP inh hi DEA -1, TNAP act hiacc 1, TNAP inh no acc -6, HCT116 PTEN-null 66, L major viab 89* and HCT116 bCat-KO 61.
`Cc1cc(C)c(C)c(S(=O)(=O)Nc2ccccc2C(=O)NCCCN2CCOCC2)c1C` gave TNAP inh hi DEA -1, TNAP act hiacc 1, TNAP inh no acc 0 and L major viab 97*.
Cc1cccc(C(=O)N[C@H](C(=O)Nc2nc(C)cs2)C(C)C)c1 was read as TNAP inh hi DEA 0, TNAP act hiacc 1, TNAP inh no acc -2, HCT116 PTEN-null 92, L major viab 64* and HCT116 bCat-KO 95.
Screening O=C(CCS(=O)(=O)Cc1ccc(Cl)cc1)NCCCN1CCOCC1 returned TNAP inh hi DEA -2, TNAP act hiacc 1, TNAP inh no acc -6, HCT116 PTEN-null 97, L major viab 89* and HCT116 bCat-KO 102.
For CN1CCN(C(=S)c2ccc(Br)cc2)CC1 the results were TNAP inh hi DEA -2, TNAP act hiacc 1, TNAP inh no acc -5, HCT116 PTEN-null 93, L major viab 85* and HCT116 bCat-KO 88.
CC(C)(C)NC(=O)C(c1c[nH]c2ccccc12)N(C(=O)Cn1nnc(-c2ccc(F)cc2)n1)c1cccc(O)c1 (stereo unspecified) was read as TNAP inh hi DEA 2, TNAP act hiacc 1, TNAP inh no acc 8, HCT116 PTEN-null 28, L major viab 2 and HCT116 bCat-KO 38.
For O=C(CCN1CCN(C(=O)c2ccco2)CC1)Nc1ccc(F)cc1 the results were TNAP inh hi DEA -3, TNAP act hiacc 1, TNAP inh no acc -14, HCT116 PTEN-null 103, L major viab 4 and HCT116 bCat-KO 104.
For CC1=CC(=O)C(C(C)C)=C/C1=N/OC(=O)c1cccc([N+](=O)[O-])c1 the results were TNAP inh hi DEA 6, TNAP act hiacc 0.9, TNAP inh no acc -6, HCT116 PTEN-null 60, L major viab 100* and HCT116 bCat-KO 51.
`CN(C)CCNC(=O)c1ccc(CS(=O)(=O)c2ccc(Br)cc2)o1` gave L major viab 77*.
Screening Cc1ccc(Nc2cnn(C34CC5CC(CC(CC(=O)O)(C5)C3)C4)c(=O)c2Cl)c(Cl)c1 returned TNAP inh hi DEA -7, TNAP act hiacc 1.1, TNAP inh no acc -10 and L major viab -3.
For CC[n+]1c(C)sc2cc(OC)ccc21 the results were TNAP inh hi DEA -2, TNAP act hiacc 1, TNAP inh no acc -3 and L major viab 36.
For O=C(N/N=C\c1ccc(-c2ccccc2[N+](=O)[O-])o1)C1COc2ccccc2O1 (stereo unspecified) the results were TNAP inh hi DEA -2, TNAP act hiacc 1, TNAP inh no acc -6, HCT116 PTEN-null 84, L major viab 52* and HCT116 bCat-KO 87.
For CC1CCCN(C(=S)Nc2ccc3nc4n(c(=O)c3c2)CCCCC4)C1 (stereo unspecified) the results were TNAP inh hi DEA 1, TNAP act hiacc 1, TNAP inh no acc -1, HCT116 PTEN-null 85, L major viab 1 and HCT116 bCat-KO 78.
Cc1ccc(S(=O)(=O)c2c(N)n(CCN3CCOCC3)c3nc4ccccc4nc23)cc1C was read as TNAP inh hi DEA 0, TNAP act hiacc 1, TNAP inh no acc -8, HCT116 PTEN-null 92, L major viab -3 and HCT116 bCat-KO 91.
Screening O=c1[nH][nH]c(-c2ccccc2O)c1C(C[N+](=O)[O-])c1ccc(Cl)cc1Cl (stereo unspecified) returned TNAP inh hi DEA 50, TNAP act hiacc 0.5, TNAP inh no acc 70*, HCT116 PTEN-null 58, L major viab 98* and HCT116 bCat-KO 36.
Screening O=C(CSc1ncnc2c1cnn2-c1ccc(Cl)cc1)NCc1ccc2c(c1)OCO2 returned TNAP inh hi DEA -4, TNAP act hiacc 1, TNAP inh no acc 4, HCT116 PTEN-null 21, L major viab 52* and HCT116 bCat-KO 24.
`COc1ccc(Nc2ccc3c(c2)=NC2(CCCCC2)[N+]=3[O-])cc1` gave TNAP inh hi DEA 13, TNAP act hiacc 0.9, TNAP inh no acc 15, HCT116 PTEN-null 1.2*, L major viab 101* and HCT116 bCat-KO 1.1*.
Screening Cc1ccc(S(=O)(=O)N2CCC(C(=O)NCc3ccccc3Cl)CC2)cc1 returned TNAP inh hi DEA -7, TNAP act hiacc 1.1, TNAP inh no acc -9, HCT116 PTEN-null 110, L major viab 73* and HCT116 bCat-KO 100.
`CN1CCN(C(=O)c2cc3nc(-c4ccccc4)cc(-c4ccccc4)n3n2)CC1` gave TNAP inh hi DEA -7, TNAP act hiacc 1.1, TNAP inh no acc -5, HCT116 PTEN-null 88, L major viab 95* and HCT116 bCat-KO 78.
For COc1ccc(-c2nn(C)c(=O)c3ccccc23)cc1NC(=O)Cn1nc(-c2ccccc2)c2ccccc2c1=O the results were TNAP inh hi DEA -3, TNAP act hiacc 1, TNAP inh no acc -3, HCT116 PTEN-null 68, L major viab 65* and HCT116 bCat-KO 73.
CC(=O)NC(c1ccco1)c1ccc2cccnc2c1O (stereo unspecified) was read as TNAP inh hi DEA -3, TNAP act hiacc 1, TNAP inh no acc -15, HCT116 PTEN-null 6, L major viab 98* and HCT116 bCat-KO 5.1*.
Screening Fc1cccc(Cc2noc(CN3CCN(C4CCc5ccccc5C4)CC3)n2)c1 (stereo unspecified) returned TNAP inh hi DEA -4, TNAP act hiacc 1, TNAP inh no acc -6 and L major viab 89*.
